Bioassay records: PubChem BioAssay, Sanford-Burnham Center for Chemical Genomics
DNMT1 block – DNMT1 (human) enzyme inhibition. P26358. inhibition (reported as % activation of signal), % at 10 µM. DNMT1 molecular beacon, Hinp1I cleavage, fluorescence. actives 0.83% (n = 360,000); in the data active means inhibition above about 50%
NadD block – NadD (S. aureus) enzyme inhibition | inhibition, % at 20 µM | AID 602399 | actives 0.78% (n = 360,000) | purified NadD enzyme, colorimetric absorbance read-out; in the data active means inhibition above about 26%
SUMO1-SIM PPI – alters human SUMO1 binding to SIM partners | P63165 | SUMO1 binding to a labelled peptide, TR-FRET, 1 h | inhibition, % at 20 µM | actives 0.33% (n = 360,000) | AID 602429; in the data active means inhibition above about 37%
Target sequence (P63165 whole entry, looked up): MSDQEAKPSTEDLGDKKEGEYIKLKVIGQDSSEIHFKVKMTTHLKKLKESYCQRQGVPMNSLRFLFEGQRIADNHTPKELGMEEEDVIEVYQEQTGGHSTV
STEP block – inhibitors of human striatal-enriched phosphatase STEP. P54829. recombinant STEP, OMFP fluorogenic substrate, fluorescence. inhibition, % at 20 µM. actives 0.25% (n = 360,000). AID 588621;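 active means inhibition at 20 µM, scaled per plate between control wells, above about 37%, limit read from the data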;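 further: 0% = DMSO with enzyme and substrate and 100% = substrate only without enzyme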
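material = STEP tyrosine phosphatase | reagent = fluorogenic phosphatase substrate OMFP at 25 µM final | doses = single compound dose of 20 µM, 1% DMSO final | schedule = 20 min reaction, room temperature, in the dark | measured by = fluorescence, 480/540 nm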
LMPTP block – LMPTP (human) inhibition. P24666. recombinant LMPTP-A, OMFP fluorogenic substrate, fluorescence intensity. AID 651560. actives 0.22% (n = 360,000). inhibition, % at 20 µM;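 active means compounds that cut the enzyme signal by at least half of the control window in the single-dose screen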;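 further: plate controls were DMSO wells with enzyme plus substrate for no effect and substrate without enzyme for full effect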
Target sequence (P24666 whole entry, looked up): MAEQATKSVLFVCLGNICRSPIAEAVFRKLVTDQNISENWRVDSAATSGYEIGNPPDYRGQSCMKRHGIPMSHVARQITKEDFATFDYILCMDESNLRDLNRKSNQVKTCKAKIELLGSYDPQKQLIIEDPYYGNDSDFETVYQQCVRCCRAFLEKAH
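Test system: LMPTP-A phosphatase enzyme; input: 0.625 nM LMPTP-A final; reagent: OMFP substrate, 400 µM final; compound dosing: 20 µM single dose, 3% DMSO; incubation: 50 min dark incubation at room temperature; measured by: endpoint fluorescence intensity from OMFP dephosphorylation; measure: % inhibition relative to no-enzyme and uninhibited control wells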
Scp1 inh – Scp-1 (human) phosphatase inhibition; inhibition, % at 20 µM; Q9GZU7; AID 493091; actives 0.88% (n = 340,000); Recombinant Scp1, phosphopeptide, malachite green phosphate absorbance;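 active means inhibition above about 50% at 20 µM, limit read from the data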;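 further: plate controls were DMSO wells with enzyme for no effect and wells lacking enzyme for full effect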
Target sequence (Q9GZU7 76-261 limits assumed): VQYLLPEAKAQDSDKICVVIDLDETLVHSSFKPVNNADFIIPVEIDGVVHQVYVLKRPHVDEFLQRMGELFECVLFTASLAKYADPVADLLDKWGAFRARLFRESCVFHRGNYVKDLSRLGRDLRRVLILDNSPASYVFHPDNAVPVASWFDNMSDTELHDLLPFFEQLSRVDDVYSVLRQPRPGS
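Times: enzyme reaction 45 min at room temperature, colour 5 min, stabilisation 30 min. Material: SCP-1 catalytic fragment, aa 76-261. Medium: Acidic Tris acetate buffer with magnesium and detergent. Signal: colorimetric free-phosphate detection, absorbance 630 nm. Read-out basis: % inhibition of SCP-1 phosphate liberation. Reagent: Phosphorylated 17-residue peptide substrate.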
Scp-1 conf – Scp-1 (human) inhibition, single-dose confirmed; inhibition, % at 20 µM; actives 61% (n = 2,500); shares compounds with Scp1 inh; recombinant SCP-1 catalytic domain, phosphate release, malachite green absorbance;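 further: plate controls were DMSO with enzyme for no effect and buffer wells lacking enzyme for full effect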
Scp-1 MG ctr – counter-screen for Scp-1 inhibitors: colorimetric interference | Colorimetric interference counterscreen, malachite green absorbance 630 nm | apparent inhibition (interference), % at 20 µM | shares compounds with Scp1 inh | 2,500 tested, under 10 active;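 further: compounds added after enzyme reaction finished so only phosphate colour detection is probed; plate controls were DMSO wells with completed Scp-1 reaction for no effect and substrate wells lacking enzyme for full effect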
Scp1 DSF – validation of human Scp-1 inhibitors by thermal shift binding; shares compounds with Scp1 inh; Recombinant SCP1, Sypro Orange thermal shift Tm; thermal shift relative to vanadate control, % at 40 µM; actives 25% (n = 1,500);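 active means substances whose mean melting-temperature shift, as a percentage of the reference inhibitor's shift, reaches about 5.3%, limit read from the data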;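 further: 0% = Tm of DMSO wells and 100% = Tm with sodium orthovanadate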
DNMT1 confirm – DNMT1 inhibition confirmation, single concentration. DNMT1 molecular beacon HinP1I cleavage, fluorescence. shares compounds with DNMT1 block. AID 602385. actives 8% (n = 2,300). inhibition, % at 10 µM;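 active means average inhibition of at least 30% in the single-concentration confirmation test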
DNMT1 interf – shows spectral interference in the DNMT1 beacon assay; shares compounds with DNMT1 block; DNMT1 molecular beacon spectral interference counterscreen, fluorescence 485/520; activation (fluorescence interference), % at 10 µM; actives 1% (n = 2,300); AID 602387;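 active means activation of at least 30% at 10 µM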;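 further: DNMT1 catalytic domain with a HinP1I cleavage step and a FAM/dabcyl DNA beacon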
* hit, by the source's call; · = no result shown. Only some compounds are listed: those with a hit (about 2.4% of all), similar ones and a draw of the others.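 How the source made its calls, unless noted: active means inhibition of at least 30% at 20 µM; inactive means the rest.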

SMILES	DNMT1 block	NadD block	SUMO1-SIM PPI	STEP block	LMPTP block	Scp1 inh	Scp-1 conf	Scp-1 MG ctr	Scp1 DSF	DNMT1 confirm	DNMT1 interf
COc1ccc(O)c(/C=N/NC(=O)c2c(C)nnn2-c2nonc2N)c1	96*	1	-5	68*	16	100*	86*	-9	-12	6	1
CCOC(=O)C(N)CSC1CC(=O)N(CCc2ccccc2)C1=O (stereo not given)	5	-2	0	2	-2	1	·	·	·	·	·
CSCc1ccc(C(=O)NCC(c2cccs2)N2CCOCC2)cc1 (stereo not given)	2	-1	-18	-1	-10	-8	·	·	·	·	·
Cn1cccc1CC(=O)N/N=C/C=C/c1ccco1	96*	25	19	2	43	69*	40*	-11	3	5	1
O=C(COC(=O)c1ccc2c(c1)C(=O)N(c1cccc3ncccc13)C2=O)c1ccc(Cl)cc1	29	9	4	2	24	2	·	·	·	·	·
O=C(CCNS(=O)(=O)c1ccc(Br)cc1)NCCc1ccccc1	-1	-1	-1	0	-1	-5	·	·	·	·	·
O=C(COC(=O)c1ccccc1)Nc1ccc2[nH]c(=O)[nH]c2c1	0	-3	4	-3	-1	-3	·	·	·	·	·
CCN(CC(=O)NC(C)(C)C)Cc1nc2c(Br)cc(Br)cc2c(=O)[nH]1	0	-5	-1	3	0	-12	·	·	·	·	·
Cc1ccc(-c2cc(C(=O)NCc3ccco3)c3ccccc3n2)o1	92*	9	17	8	7	77*	71*	-8	5	4	2
O=C(CNS(=O)(=O)c1ccc(Br)s1)N1CCC(N2CCCCC2)CC1	2	-2	1	0	1	-3	·	·	·	·	·
Cc1ccc(N(CC(=O)NCc2ccc(Cl)cc2)S(C)(=O)=O)cc1	5	-4	0	0	-1	-6	·	·	·	·	·
Cc1ccc(Cl)cc1N1CCN(C(=O)CSc2ccsc2[N+](=O)[O-])CC1	63*	21	-6	2	2	55*	68*	-5	8.1*	0	-1
O=C(COC(=O)c1cccc(S(=O)(=O)N2CCN(c3ccccc3)CC2)c1)NCc1ccco1	68*	13	5	12	9	66*	58*	-19	4	7	3
O=C(CCCc1nc(-c2ccccc2)no1)Nc1cccnc1	0	0	3	3	1	9	·	·	·	·	·
NS(=O)(=O)c1ccc(CNC(=O)/C=C/c2ccco2)cc1	90*	4	21	4	6	84*	70*	-5	3	9	9
O=C(O)C1=C(C(=O)O)C2C=CC1C2	60*	-4	24	33	1	72*	52*	-15	-3	5	2
O=C(Cn1c(=O)n(Cc2ccco2)c(=O)c2c3c(sc21)CCCCC3)c1ccccc1	72*	35*	7	6	7	56*	3	-16	·	2	2
O=C(O)c1cc(-c2ccco2)nc2ccccc12	61*	-6	8	-1	-1	59*	43*	-18	-3	1	-2
O=C(Nc1nccs1)c1cc(-c2ccco2)nc2ccccc12	55*	25	1	-2	21	50*	60*	-10	8.6*	16	-1
Cc1cccc(N2CCN(S(=O)(=O)c3ccc4c(c3)C(C)(C)C(=O)N4C)CC2)c1C	76*	10	1	6	6	85*	69*	-7	-2	7	1
